Laboratory results: ChEMBL document CHEMBL1132156, “Synthesis and structure-activity relationships of potential anticancer agents: alkylcarbamates of 3-(9-acridinylamino)-5-hydroxymethylaniline” (J Med Chem, 1999)

Assays:
HL-60 = assay: In vitro inhibition of human leukemic HL-60 cell growth in culture; assay type: functional, cell-based
How it was run: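 HL-60 cells were seeded at 5×10^4 cells/mL in RPMI 1640 with 10% heat-inactivated FBS, penicillin and streptomycin, at 37 °C in 5% CO2. Cells were exposed for 72 h to six or seven drug concentrations, run in duplicate. Viability was read by XTT-tetrazolium microculture absorbance, and IC50 was derived from median-effect plot analysis.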

Mus musculus [1] = assay: […] anticancer activity against B6D2F-1 mice bearing P388 leukemia measured by the Average survival time(day+/-SD) at an intravenous dose of 18(mg/kg).; assay type: functional
How it was run: (§1)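 Male B6D2F1 mice, 8 weeks old, 20–25 g. P388/0 ascites cells (0.2 mL, ascites:saline 1.10) were implanted iv on day 0, and the tumor grew in the liver. Drug was given iv by tail vein on days 1, 3, 5, 7 and 9 (Q2Dx5), with 4–5 mice per group. Survival time was scored as 8 a.m. (0.0), 1 p.m. (0.25) or 5 p.m. (0.5) deaths. %ILS was averaged against untreated controls, and toxic deaths were counted.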

Mus musculus [2] = assay: […] anticancer activity against B6D2F-1 mice bearing P388 leukemia measured by the Average survival time(day+/-SD) at an intravenous dose of 24(mg/kg).; assay type: functional; how it was run: as §1
Mus musculus [3] = assay: […] anticancer activity against B6D2F-1 mice bearing P388 leukemia measured by the average survival time(day+/-SD) at an intravenous dose of 12(mg/kg)..; assay type: functional; how it was run: as §1
Mus musculus [4] = assay: […] anticancer activity against B6D2F-1 mice bearing P388 leukemia measured by the average weight change(g) after day 7 at an intravenous dose of 18(mg/kg).; assay type: functional
How it was run: (§2)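 Male B6D2F1 mice (8 weeks old, 20–25 g) were implanted iv on day 0 with P388/0 ascites cells (0.2 mL; ascites:saline 1.10), which grew in the liver. Drug was given iv via the tail vein, Q2Dx5, on days 1, 3, 5, 7 and 9. Groups had 4–5 mice. Day 1 value is mean body weight; later days are weight change.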

Mus musculus [5] = assay: […] anticancer activity against B6D2F-1 mice bearing P388 leukemia measured by the average weight change(g) after day 7 at an intravenous dose of 24(mg/kg).; assay type: functional; how it was run: as §2
Mus musculus [6] = assay: […] anticancer activity against B6D2F-1 mice bearing P388 leukemia measured by the average weight change(g) after day 11 at an intravenous dose of 18(mg/kg).; assay type: functional; how it was run: as §2
Mus musculus [7] = assay: […] anticancer activity against B6D2F-1 mice bearing P388 leukemia measured by the average weight change(g) after day 7 at an intravenous dose of 12(mg/kg).; assay type: functional; how it was run: as §2
Mus musculus [8] = assay: […] anticancer activity against B6D2F-1 mice bearing P388 leukemia measured by the increase in lifespan(%) at an intravenous dose of 12(mg/kg)..; assay type: functional; how it was run: as §1
Mus musculus [9] = assay: […] anticancer activity against B6D2F-1 mice bearing P388 leukemia measured by the increase in lifespan(%) at an intravenous dose of 18(mg/kg).; assay type: functional; how it was run: as §1
Mus musculus [10] = assay: […] anticancer activity against B6D2F-1 mice bearing P388 leukemia measured by the average weight change(g) after day 11 at an intravenous dose of 24(mg/kg).; assay type: functional; how it was run: as §2
Mus musculus [11] = assay: […] anticancer activity against B6D2F-1 mice bearing P388 leukemia measured by the average weight change(g) after day 11 at an intravenous dose of 12(mg/kg).; assay type: functional; how it was run: as §2
Mus musculus [12] = assay: […] anticancer activity against B6D2F-1 mice bearing P388 leukemia measured by the average weight change(g) after day 9 at an intravenous dose of 12(mg/kg).; assay type: functional
How it was run: (§3)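 Male B6D2F1 mice (8 weeks old, 20–25 g) were implanted iv on day 0 with P388/0 ascites cells (0.2 mL; ascites:saline = 1.10). Tumor grew in the liver. Drug was given iv via the tail vein, Q2Dx5, on days 1, 3, 5, 7 and 9. Body weight was recorded on days 1, 7, 9 and 11 and reported as the average change (g).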

Mus musculus [13] = assay: […] anticancer activity against B6D2F-1 mice bearing P388 leukemia measured by the average weight change(g) after day 9 at an intravenous dose of 18(mg/kg).; assay type: functional; how it was run: as §3
Mus musculus [14] = assay: […] anticancer activity against B6D2F-1 mice bearing P388 leukemia measured by the average weight change(g) after day 9 at an intravenous dose of 24(mg/kg).; assay type: functional; how it was run: as §3
Mus musculus [15] = assay: […] anticancer activity against B6D2F-1 mice bearing P388 leukemia measured by the increase in lifespan(%) at an intravenous dose of 24(mg/kg).; assay type: functional; how it was run: as §1
Mus musculus [16] = assay: […] anticancer activity against 5 B6D2F-1 mice bearing P388 leukemia measured by the toxicity death at an intravenous dose of 12(mg/kg)..; assay type: organism-based; conditions: in vivo; how it was run: as §1
Mus musculus [17] = assay: […] anticancer activity against 5 B6D2F-1 mice bearing P388 leukemia measured by the toxicity death at an intravenous dose of 18(mg/kg).; assay type: organism-based; conditions: in vivo; how it was run: as §1
Mus musculus [18] = assay: […] anticancer activity against 5 4 B6D2F-1 mice bearing P388 leukemia measured by the toxicity death at an intravenous dose of 24(mg/kg).; assay type: organism-based; conditions: in vivo; how it was run: as §1
Mus musculus [19] = assay: […] anticancer activity against B6D2F-1 mice bearing P388 leukemia measured by the average body weight(g) after day 1 at an intravenous dose of 18(mg/kg).
Mus musculus [20] = assay: […] anticancer activity against B6D2F-1 mice bearing P388 leukemia measured by the average body weight(g) after day 1 at an intravenous dose of 24(mg/kg).
Mus musculus [21] = assay: […] anticancer activity against B6D2F-1 mice bearing P388 leukemia measured by the average body weight(g) after day 1 at an intravenous dose of 12(mg/kg).

Question: `O=C(Nc1cc(CO)cc(Nc2c3ccccc3nc3ccccc23)c1)OCc1ccccc1` was tested. Which IC50 (HL-60) did it give?
Answer: 29 nM

Question: For `CC(C)COC(=O)Nc1cc(CO)cc(Nc2c3ccccc3nc3ccccc23)c1`, which IC50 (HL-60) is on record?
Answer: 9 nM

Question: `Nc1cc(CO)cc(Nc2c3ccccc3nc3c(F)cccc23)c1` was tested. Which IC50 (HL-60) did it give?
Answer: 150 nM

Question: For `COC(=O)Nc1cc(CO)cc(Nc2c3ccccc3nc3ccccc23)c1`, which IC50 (HL-60) is on record?
Answer: 8.5 nM

Question: `Nc1cc(CO)cc(Nc2c3ccccc3nc3c(Cl)cccc23)c1` was tested. Which IC50 (HL-60) did it give?
Answer: 370 nM

Question: `CCOC(=O)Nc1cc(CO)cc(Nc2c3ccccc3nc3c(F)cccc23)c1` was tested. Which IC50 (HL-60) did it give?
Answer: 31 nM

Question: For `Nc1cc(CO)cc(Nc2c3ccccc3nc3c([N+](=O)[O-])cccc23)c1`, which IC50 (HL-60) is on record?
Answer: 14000 nM

Question: Which IC50 (HL-60) does the source give for `CCOC(=O)Nc1cc(CO)cc(Nc2c3ccccc3nc3c(OC)cccc23)c1` here?
Answer: 10 nM

Question: For `Nc1cc(CO)cc(Nc2c3ccccc3nc3c(Br)cccc23)c1`, which IC50 (HL-60) is on record?
Answer: 1500 nM

Question: How did the IC50 (HL-60) turn out when `CCOC(=O)Nc1cc(CO)cc(Nc2c3ccccc3nc3c(Br)cccc23)c1` was run?
Answer: 130 nM

Question: With `CCOC(=O)Nc1cc(CO)cc(Nc2c3ccccc3nc3c(C(=O)NCCN(C)C)cccc23)c1` as the molecule, how does the IC50 (HL-60) read?
Answer: 5.7 nM

Question: Which IC50 (HL-60) does the source give for `Cc1cccc2c(Nc3cc(N)cc(CO)c3)c3cccc(C(=O)NCCN(C)C)c3nc12` here?
Answer: 7.4 nM

Question: For `CC(C)(C)OC(=O)Nc1cc(CO)cc(Nc2c3ccccc3nc3ccccc23)c1`, which IC50 (HL-60) is on record?
Answer: 24 nM

Question: What about the Average survival (Mus musculus [1]) of the same molecule?
Answer: 22.1 days

Question: What about the Average survival (Mus musculus [2]) of the same molecule?
Answer: 21 days

Question: And the Average survival (Mus musculus [3])?
Answer: 18 days

Question: What about the Average weight change (Mus musculus [4]) of the same molecule?
Answer: -1.3 g

Question: What about the Average weight change (Mus musculus [5]) of the same molecule?
Answer: -1.4 g

Question: And the Average weight change (Mus musculus [6])?
Answer: -1.6 g

Question: And the Average weight change (Mus musculus [7])?
Answer: -0.1 g

Question: What about the Increase in life-span (Mus musculus [8]) of the same molecule?
Answer: 181%

Question: What about the Increase in life-span (Mus musculus [9]) of the same molecule?
Answer: 245%

Question: And the Average weight change (Mus musculus [10])?
Answer: -1.8 g

Question: What about the Average weight change (Mus musculus [11]) of the same molecule?
Answer: 0.3 g

Question: And the Average weight change (Mus musculus [12])?
Answer: -0.7 g

Question: What about the Average weight change (Mus musculus [13]) of the same molecule?
Answer: -1.2 g

Question: What about the Average weight change (Mus musculus [14]) of the same molecule?
Answer: -1.4 g

Question: What about the Increase in life-span (Mus musculus [15]) of the same molecule?
Answer: 228%

Question: And the Toxicity related death (Mus musculus [16])?
Answer: 0

Question: What about the Toxicity related death (Mus musculus [17]) of the same molecule?
Answer: 0

Question: What about the Toxicity related death (Mus musculus [18]) of the same molecule?
Answer: 2

Question: And the Body weight (Mus musculus [19])?
Answer: 23.9 g

Question: And the Body weight (Mus musculus [20])?
Answer: 22.3 g

Question: And the Body weight (Mus musculus [21])?
Answer: 23.1 g

Question: Which IC50 (HL-60) does the source give for `CNC(=O)c1cccc2c(Nc3cc(N)cc(CO)c3)c3ccccc3nc12` here?
Answer: 290 nM

Question: For `CNC(=O)c1cccc2c(Nc3cc(N)cc(CO)c3)c3cccc(OC)c3nc12`, which IC50 (HL-60) is on record?
Answer: 120 nM
